Columns and labels:
3T3-L1 adipocytes [1] = experiment: Glycerol release from 3T3-L1 adipocytes treated with C26 CM; format: cell-based, mouse; settings: 24 h
3T3-L1 adipocytes [2] = experiment: LPS-induced glycerol release from 3T3-L1 adipocytes; format: cell-based, mouse; settings: 0.5 µM or 5 µM, 1µg/ml LPS, 24 h
In short: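 3T3-L1 preadipocytes were differentiated with 1 μg/mL insulin, 0.25 μM dexamethasone and 0.5 mM IBMX, then used 8–12 days post-differentiation. Glycerol was measured with a glycerol kit, either directly in culture medium or in Krebs-Ringer buffer (3% BSA, 5 mM glucose) collected over 2 h after a 1 h preincubation. Experiments were repeated at least 2–3 times, each with n ≥3 technical replicates.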

[3] = Stability of the peptides in solution; format: physicochemical; settings: peptide in solution

With `NC(=O)c1ncn([C@@H]2O[C@H](COP(=O)(O)O)[C@@H](O)[C@H]2O)c1N` [AICAR, 5-aminoimidazole-4-carboxamide ribonucleotide] the “C26 CM-induced glycerol release” value (3T3-L1 adipocytes [1]; indicated concentrations of AICAR) was “reduced C26 CM-induced glycerol release at higher doses”.
With MK8722 the “C26 CM-induced lipolysis (glycerol release)” value (3T3-L1 adipocytes [1]; 0.5 µM or 5 µM) was “reduced C26 CM-induced lipolysis dose dependently” and the LPS-induced glycerol release (3T3-L1 adipocytes [2]) was “inhibited”.
With `C#CC[C@H](NC(=O)[C@H](CCCCN)NC(=O)[C@H](CCCCN)NC(=O)[C@H](Cc1c[nH]c2ccccc12)NC(=O)[C@H](CCCCN)NC(=O)[C@H](CCSC)NC(=O)[C@H](CCCNC(=N)N)NC(=O)[C@H](CCCNC(=N)N)NC(=O)[C@H](CC(N)=O)NC(=O)[C@H](CCC(N)=O)NC(=O)[C@H](Cc1ccccc1)NC(=O)[C@H](Cc1c[nH]c2ccccc12)NC(=O)[C@@H](NC(=O)[C@H](CCCCN)NC(=O)[C@@H](NC(=O)[C@H](CCC(N)=O)NC(=O)[C@@H](N)CCCNC(=N)N)[C@@H](C)CC)[C@@H](C)CC)C(=O)N[C@@H](CC(N)=O)C(=O)N[C@@H](Cc1c[nH]cn1)C(=O)N[C@H](C(=O)N[C@@H](CCSC)C(=O)N[C@@H](CC(C)C)C(=O)N[C@@H](CC(N)=O)C(=O)N[C@@H](Cc1c[nH]cn1)C(=O)N[C@@H](CC(C)C)C(=O)N[C@@H](Cc1ccc(O)cc1)C(=O)N[C@@H](C)C(=O)N[C@@H](CC(C)C)C(=O)N[C@@H](CO)C(=O)N[C@H](C(=O)N[C@@H](CCCCN)C(=O)N[C@@H](CC(=O)O)C(=O)NCC(=O)N[C@H](C(N)=O)C(C)C)[C@@H](C)CC)C(C)C` [Pen-X-ACIP] the “Degradation products in mass spectrometry” value [3] was “No degradation products were detected”.
